Assay results from ChEMBL document CHEMBL4689842, “EUbOPEN Chemogenomics Library wave 1” (2021).

Test system: HEK-293T
Assay: Multiplex assay against HEK293T;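 for Population Tubulin-Different-Phenotype (%): share of the cells with healthy nuclei that show this phenotype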
Assay type: toxicity, cell-based
Details: human
Outline: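 Phenotypes for tubulin, mitochondrial mass and membrane permeability are expressed as per cents of healthy-nucleus cells. Cells were stained live at seeding with Hoechst33342, BioTracker Green Microtubule Cytoskeleton Dye, MitoTracker Red and Annexin V Alexa Fluor 680, then imaged after compound addition on a CQ1 microscope at 37°C and 5% CO2. Machine-learning gating in CellPathfinder separated Hoechst high-intensity objects from normal cells, divided normal cells by nuclear state (healthy, pyknosed, fragmented) and divided pyknosed cells into mitotic or apoptotic.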

[1] = 12 h, 1 µM, compound concentration 1 uM, replicate 1
[2] = 12 h, 1 µM, compound concentration 1 uM, replicate 2
[3] = 12 h, 10 µM, compound concentration 10 uM, replicate 1
[4] = 12 h, 10 µM, compound concentration 10 uM, replicate 2
[5] = 24 h, 1 µM, compound concentration 1 uM, replicate 1
[6] = 24 h, 1 µM, compound concentration 1 uM, replicate 2
[7] = 24 h, 10 µM, compound concentration 10 uM, replicate 1
[8] = 24 h, 10 µM, compound concentration 10 uM, replicate 2
[9] = 48 h, 1 µM, compound concentration 1 uM, replicate 1
[10] = 48 h, 1 µM, compound concentration 1 uM, replicate 2
[11] = 48 h, 10 µM, compound concentration 10 uM, replicate 1
[12] = 48 h, 10 µM, compound concentration 10 uM, replicate 2

CN1CCN(CCOc2cc(OC3CCOCC3)c3c(Nc4c(Cl)ccc5c4OCO5)ncnc3c2)CC1 [SARACATINIB]
Population Apoptotic (%) [1]: 51% | Population Fragmented Nuclei (%) [1]: 11% | Population Healthy Nuclei (%) [1]: 29% | Population Hoechst High Intensity Objects (%) [1]: 15% | Population Membrane Permeable-Phenotype (%) [1]: 2% | Population Mitochondria Different-Phenotype (%) [1]: 89% | Population Mitotic Cells (%) [1]: 48% | Population Normal (%) [1]: 84% | Population Pyknosed Nuclei (%) [1]: 58% | Population Tubulin-Different-Phenotype (%) [1]: 82% | Total Cell Count [1]: 345 | Population Apoptotic (%) [2]: 22% | Population Fragmented Nuclei (%) [2]: 4% | Population Healthy Nuclei (%) [2]: 31% | Population Hoechst High Intensity Objects (%) [2]: 8% | Population Membrane Permeable-Phenotype (%) [2]: 3% | Population Mitochondria Different-Phenotype (%) [2]: 71% | Population Mitotic Cells (%) [2]: 77% | Population Normal (%) [2]: 91% | Population Pyknosed Nuclei (%) [2]: 63% | Population Tubulin-Different-Phenotype (%) [2]: 58% | Population Apoptotic (%) [3]: 72% | Population Fragmented Nuclei (%) [3]: 15% | Population Healthy Nuclei (%) [3]: 21% | Population Hoechst High Intensity Objects (%) [3]: 17% | Population Membrane Permeable-Phenotype (%) [3]: 15% | Population Mitochondria Different-Phenotype (%) [3]: 94% | Population Mitotic Cells (%) [3]: 27% | Population Normal (%) [3]: 82% | Population Pyknosed Nuclei (%) [3]: 63% | Population Tubulin-Different-Phenotype (%) [3]: 89% | Total Cell Count [3]: 223 | Population Apoptotic (%) [4]: 82% | Population Fragmented Nuclei (%) [4]: 6% | Population Healthy Nuclei (%) [4]: 22% | Population Hoechst High Intensity Objects (%) [4]: 7% | Population Membrane Permeable-Phenotype (%) [4]: 2% | Population Mitochondria Different-Phenotype (%) [4]: 100% | Population Mitotic Cells (%) [4]: 17% | Population Normal (%) [4]: 92% | Population Pyknosed Nuclei (%) [4]: 71% | Population Tubulin-Different-Phenotype (%) [4]: 100% | Total Cell Count [4]: 190 | Population Apoptotic (%) [5]: 54% | Population Fragmented Nuclei (%) [5]: 11% | Population Healthy Nuclei (%) [5]: 36% | Population Hoechst High Intensity Objects (%) [5]: 13% | Population Membrane Permeable-Phenotype (%) [5]: 3% | Population Mitochondria Different-Phenotype (%) [5]: 87% | Population Mitotic Cells (%) [5]: 45% | Population Normal (%) [5]: 86% | Population Pyknosed Nuclei (%) [5]: 52% | Population Tubulin-Different-Phenotype (%) [5]: 65% | Total Cell Count [5]: 382 | Population Apoptotic (%) [6]: 28% | Population Fragmented Nuclei (%) [6]: 4% | Population Healthy Nuclei (%) [6]: 39% | Population Hoechst High Intensity Objects (%) [6]: 5% | Population Membrane Permeable-Phenotype (%) [6]: 1% | Population Mitochondria Different-Phenotype (%) [6]: 58% | Population Mitotic Cells (%) [6]: 71% | Population Normal (%) [6]: 94% | Population Pyknosed Nuclei (%) [6]: 55% | Population Tubulin-Different-Phenotype (%) [6]: 66% | Total Cell Count [6]: 217 | Population Apoptotic (%) [7]: 80% | Population Fragmented Nuclei (%) [7]: 12% | Population Healthy Nuclei (%) [7]: 15% | Population Hoechst High Intensity Objects (%) [7]: 23% | Population Membrane Permeable-Phenotype (%) [7]: 0% | Population Mitochondria Different-Phenotype (%) [7]: 100% | Population Mitotic Cells (%) [7]: 19% | Population Normal (%) [7]: 76% | Population Pyknosed Nuclei (%) [7]: 71% | Population Tubulin-Different-Phenotype (%) [7]: 90% | Total Cell Count [7]: 248 | Population Apoptotic (%) [8]: 88% | Population Fragmented Nuclei (%) [8]: 5% | Population Healthy Nuclei (%) [8]: 25% | Population Hoechst High Intensity Objects (%) [8]: 5% | Population Membrane Permeable-Phenotype (%) [8]: 6% | Population Mitochondria Different-Phenotype (%) [8]: 95% | Population Mitotic Cells (%) [8]: 11% | Population Normal (%) [8]: 94% | Population Pyknosed Nuclei (%) [8]: 69% | Population Tubulin-Different-Phenotype (%) [8]: 85% | Total Cell Count [8]: 208 | Population Apoptotic (%) [9]: 51% | Population Fragmented Nuclei (%) [9]: 16% | Population Healthy Nuclei (%) [9]: 47% | Population Hoechst High Intensity Objects (%) [9]: 18% | Population Membrane Permeable-Phenotype (%) [9]: 2% | Population Mitochondria Different-Phenotype (%) [9]: 50% | Population Mitotic Cells (%) [9]: 48% | Population Normal (%) [9]: 81% | Population Pyknosed Nuclei (%) [9]: 36% | Population Tubulin-Different-Phenotype (%) [9]: 49% | Total Cell Count [9]: 448 | Population Apoptotic (%) [10]: 26% | Population Fragmented Nuclei (%) [10]: 4% | Population Healthy Nuclei (%) [10]: 70% | Population Hoechst High Intensity Objects (%) [10]: 5% | Population Membrane Permeable-Phenotype (%) [10]: 1% | Population Mitochondria Different-Phenotype (%) [10]: 32% | Population Mitotic Cells (%) [10]: 73% | Population Normal (%) [10]: 94% | Population Pyknosed Nuclei (%) [10]: 25% | Population Tubulin-Different-Phenotype (%) [10]: 55% | Total Cell Count [10]: 315 | Population Apoptotic (%) [11]: 73% | Population Fragmented Nuclei (%) [11]: 23% | Population Healthy Nuclei (%) [11]: 30% | Population Hoechst High Intensity Objects (%) [11]: 26% | Population Membrane Permeable-Phenotype (%) [11]: 3% | Population Mitochondria Different-Phenotype (%) [11]: 96% | Population Mitotic Cells (%) [11]: 26% | Population Normal (%) [11]: 73% | Population Pyknosed Nuclei (%) [11]: 45% | Population Tubulin-Different-Phenotype (%) [11]: 78% | Total Cell Count [11]: 230 | Population Apoptotic (%) [12]: 84% | Population Fragmented Nuclei (%) [12]: 6% | Population Healthy Nuclei (%) [12]: 41% | Population Hoechst High Intensity Objects (%) [12]: 11% | Population Membrane Permeable-Phenotype (%) [12]: 0% | Population Mitochondria Different-Phenotype (%) [12]: 98% | Population Mitotic Cells (%) [12]: 15% | Population Normal (%) [12]: 88% | Population Pyknosed Nuclei (%) [12]: 52% | Population Tubulin-Different-Phenotype (%) [12]: 71% | Total Cell Count [12]: 204
